Compound activity from PubChem.
ZTA DNA inh – blocks Epstein-Barr virus ZTA, an EBNA-1 counter-screen | ZTA-DNA binding, fluorescence polarization | inhibition, % at 11 µM | hit rate 0.15% among 320,000; in the data active means inhibition above about 33%
Target sequence (P03206 whole entry, looked up): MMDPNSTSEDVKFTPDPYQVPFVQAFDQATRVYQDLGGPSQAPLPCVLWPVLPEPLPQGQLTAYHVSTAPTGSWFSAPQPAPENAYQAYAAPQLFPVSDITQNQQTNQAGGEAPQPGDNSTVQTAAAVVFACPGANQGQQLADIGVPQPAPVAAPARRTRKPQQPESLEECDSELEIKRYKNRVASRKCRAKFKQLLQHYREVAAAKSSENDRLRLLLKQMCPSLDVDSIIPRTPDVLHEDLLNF
EBNA-1 inhibitor – blocks EBNA-1 binding to DNA. EBNA-1 DNA binding, fluorescence polarization. inhibition, % at 14.8 µM. hit rate 0.34% among 300,000; in the data active means inhibition above about 28%
HCV NS3 hel inh – inhibitors of Hepatitis C virus NS3 helicase | hit rate 0.56% among 290,000 | inhibition, % at 10.9 µM | NS3 helicase DNA unwinding, Cy5 molecular beacon fluorescence | AID 1800;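 active means inhibition above the mean of all tested compounds plus 3 SD, set per campaign, cut at about 35% in these data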
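Material: hepatitis C virus NS3 helicase domain fragment enzyme; measured by: Cy5 fluorescence, 0 and 60 min reads; control set: DMSO and thioflavine S; incubation: 60 min unwinding reaction at 25 °C after ATP addition; read-out basis: % inhibition from 60/0 min fluorescence ratio, DMSO 0%, thioflavine S 100%; repeats: singlicate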
ALR H2O2 inh – blocks human ALR sulfhydryl oxidase activity; P55789; purified ALR, DTT oxidation, H2O2 HRP-luminol luminescence; inhibition, % (concentration not given with the values); hit rate 3.8% among 290,000; AID 485317;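 active means mean replicate inhibition above about 79%, with every replicate also reaching it, limit read from the data; inconclusive means only one of the two criteria met; inactive means mean below limit and not every replicate reaching it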
Target sequence (P55789 whole entry, looked up): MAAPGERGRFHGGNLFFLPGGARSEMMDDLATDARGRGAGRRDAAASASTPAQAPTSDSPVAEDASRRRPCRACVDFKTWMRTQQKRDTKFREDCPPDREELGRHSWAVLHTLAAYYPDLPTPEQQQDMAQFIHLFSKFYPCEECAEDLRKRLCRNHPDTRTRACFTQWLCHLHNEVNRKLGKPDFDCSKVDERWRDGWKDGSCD
HCV core dimer – HCV core protein dimerization inhibition; TR-FRET GST/Flag-core106 dimerization, 1536-well; inhibition, % at 5 µM; hit rate 0.33% among 300,000; AID 1899;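 active means inhibition above the mean of all tested compounds plus 3 SD, set per screening campaign, cut at about 45% in these data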
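Assay system: Tagged HCV core106 pair (GST and Flag) | Buffer or medium: KF-containing HEPES buffer, pH 7.45, DTT, CHAPS, BSA | Also added: Eu donor and XL665 acceptor anti-tag antibodies | Dosing: One concentration, 5 µM, in 0.5% DMSO | Timing: 4 h at 22.5 °C | Technique: TR-FRET 671 and 617 nm emission | Repeats: Singlicate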
PfM18AAP inh – blocks P. falciparum M18 aspartyl aminopeptidase; recombinant PfM18AAP, H-Glu-NHMec fluorogenic cleavage; hit rate 1.2% among 290,000; AID 1822; inhibition, % at 7.35 µM;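 active means inhibition above the campaign mean inhibition over all tested compounds plus 3 SD, cut at about 28% in these data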
A number is an active result; – = inactive; ? = inconclusive; · = not tested or not shown. A selection: hits, their analogues and other compounds. The true share with any hit is near 5.2%.

SMILES	ZTA DNA inh	EBNA-1 inhibitor	HCV NS3 hel inh	ALR H2O2 inh	HCV core dimer	PfM18AAP inh
O=C(Nc1ccc2snnc2c1)N1CCSCC1	–	–	–	93	–	–
O=C(c1ccc2ncsc2c1)N1CCN(c2ccc(O)cc2)CC1	–	–	–	99	–	–
CC(C)n1c(-c2ccco2)csc1=Nc1cccnc1	–	–	–	92	–	–
Cc1cccc(-c2nc(CS(=O)CC(=O)NCc3ccco3)c(C)o2)c1 (stereo not given)	–	–	–	99	–	–
COc1ccc(Cn2nnnc2C(c2cccnc2)N2CCN(c3ccc(O)cc3)CC2)cc1 (stereo not given)	–	–	–	98.4	–	–
CCNc1nc(SCC(N)=O)nc2sc3c(c12)CCN(C)C3	·	·	–	·	·	28.6
O=C1CSC(c2ccc(F)c(F)c2)N1c1ccccc1F (stereo not given)	–	–	–	98	–	–
COc1cc(/C=N/NC(=O)c2ccc3c(c2)OCCO3)cc(Cl)c1O	–	–	–	94	–	–
Cc1ccc([N+](=O)[O-])cc1NC(=O)C1CCCC1	–	–	–	–	–	–
COc1ccc(CNC(=O)CS(=O)Cc2nc(-c3ccc(C)cc3)oc2C)cc1 (stereo not given)	–	–	–	99	–	–
O=C(CSc1nnc(-c2ccco2)n1Cc1ccccc1)c1ccccc1	–	–	–	–	–	–
CC(=O)N1CCN=C1SCc1ccc(F)cc1	–	–	–	99	–	–
Cc1cc(C)nc(NS(=O)(=O)c2ccc(NC(=O)Cc3ccccc3)cc2)n1	–	–	–	–	–	–
O=C(OCc1cc(=O)n2c(n1)sc1ccccc12)c1ccc(O)cc1	–	–	–	–	50	–
COc1ccc(NC(=O)CSc2nc(N)c(C(=O)Nc3ccc(N(C)C)cc3)s2)cc1	–	–	–	99	–	–
O=C1Nc2ccccc2SC(c2ccccc2)C1O (stereo not given)	–	–	–	–	83.0	–
COc1ccc(C(=O)Nc2ccc(N3CCCC3)cc2)cc1	–	–	–	–	–	–
Nc1ccccc1SCc1cn2ccccc2n1	–	–	–	–	–	–
CSc1cccc(NC(=O)Nc2ccccc2C(N)=O)c1	–	–	–	91	–	–
COc1ccc(/C=C/C(=O)NCC(=O)N/N=C/c2cc(Br)ccc2OCc2ccccc2)cc1	–	–	–	–	49	–
COc1cccc(COC(=O)CCNC(=O)c2ccc(Cl)cc2)c1OC	–	–	·	–	–	·
CC(C)CC(=O)Nc1ccc(Oc2ccc(NC(=O)CC(C)C)cc2)cc1	–	–	–	–	–	–
CC1(c2ccc(NC(=O)c3ccccc3F)cc2)CC1(Cl)Cl (stereo not given)	–	–	–	–	–	–
C(=N\N1CCOCC1)/c1nc(-c2ccccc2)n2ccccc12	–	–	–	96	–	–
CCn1c(SCC(=O)Nc2ncc(C(F)(F)F)cc2Cl)nnc1-c1ccccc1	–	–	–	–	–	–
SMILES	ZTA DNA inh	EBNA-1 inhibitor	HCV NS3 hel inh	ALR H2O2 inh	HCV core dimer	PfM18AAP inh
O=C(NC1CCCC1)C(c1ccncc1)N(C(=O)Cn1nnc(-c2ccccc2F)n1)c1cccc(F)c1 (stereo not given)	–	–	–	–	–	–
O=C(CCNC(=O)c1ccccc1Cl)NCCC1=CCCCC1	–	–	·	·	–	·
COc1ccc(NC(=O)CSc2nn3c(=O)c(C)nnc3s2)cc1	–	–	–	–	–	–
COc1ccc(CNC(=O)CSc2nn3c(=O)c(C(C)(C)C)nnc3s2)cc1OC	–	–	–	–	–	–
Cc1ccc(N2CC(C(=O)Nc3nnc(SCCN4CCOCC4)s3)CC2=O)cc1 (stereo not given)	–	–	–	–	–	–
COc1cc(/C=C2/CC/C(=C/c3ccc(O)c(OC)c3)C2=O)ccc1O	–	–	–	–	–	–
COC(=O)c1sc(N2C(=O)C(O)=C(C(=O)c3ccc(C)o3)C2c2ccc([N+](=O)[O-])cc2)nc1C (stereo not given)	–	–	–	–	–	–
CC(C)=CCc1c(O)cc2oc3c(CC=C(C)C)c(O)c(O)c(CC=C(C)C)c3c(=O)c2c1O	–	–	·	–	58.3	·
Cc1c(CCC(=O)N[C@@H](CC(C)C)C(=O)O)c(=O)oc2cc3oc4c(c3cc12)CCCC4	–	–	–	–	–	–
COc1ccc(-n2c(SCC(=O)Nc3nccs3)nc3sc4c(c3c2=O)CCN(C)C4)cc1	–	–	–	99.3	–	–
O=C(CN(C(=O)CCC(=O)Nc1nccs1)c1ccc(F)cc1)NCc1ccccc1	–	–	–	–	–	–
Oc1ccc(/C=N/NC(=S)N2CCOCC2)cc1	–	–	–	99	–	33
Cc1ccc(Cl)cc1NC(=O)Nc1c(C)n(C)n(-c2ccccc2)c1=O	–	–	–	–	–	–
